# Measured values published in article PMC9476207 (ACS Omega, 2022).
# Key:
# Assay in all cases: NCI-60 single-dose antiproliferative screen
# Type in all cases: cell-based
# MOLT-4 = settings: Homo sapiens, MOLT-4, 48 h, read-out: growth percent
# Outline: (§1)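 NCI-60 protocol. Lines were grown in RPMI 1640 with 5% FBS and 2 mM L-glutamine, plated and incubated 24 h at 37 °C; time-zero plates were TCA-fixed. The test compound was dissolved in DMSO, diluted in medium with 50 μg/mL gentamicin and given once at a final 10^-5 M (DMSO control) for 48 h. Cells were fixed with cold TCA (1 h, 4 °C) and stained with 0.4% SRB in 1% acetic acid for 10 min. Dye was dissolved in 10 mM Trizma base and read at 515 nm. Growth percent was calculated from time-zero, test and control ODs.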
# RPMI-8226 = settings: Homo sapiens, RPMI-8226, 48 h, read-out: growth percent
# Outline: as §1
# EKVX = settings: Homo sapiens, 48 h, read-out: growth percent
# Outline: as §1
# HOP-62 = settings: Homo sapiens, HOP-62, 48 h, read-out: growth percent
# Outline: as §1
# HOP-92 = settings: Homo sapiens, HOP-92, 48 h, read-out: growth percent
# Outline: as §1
# NCI-H226 = settings: Homo sapiens, NCI-H226, 48 h, read-out: growth percent
# Outline: as §1
# NCI-H322M = settings: Homo sapiens, 48 h, read-out: growth percent
# Outline: as §1
# NCI-H460 = settings: Homo sapiens, NCI-H460, 48 h, read-out: growth percent
# Outline: as §1
# NCI-H522 = settings: Homo sapiens, NCI-H522, 48 h, read-out: growth percent
# Outline: as §1
# COLO205 = settings: Homo sapiens, COLO 205, 48 h, read-out: growth percent
# Outline: as §1
# HCT-15 = settings: Homo sapiens, HCT-15, 48 h, read-out: growth percent
# Outline: as §1
# SF-268 = settings: Homo sapiens, SF-268, 48 h, read-out: growth percent
# Outline: as §1
# SF-295 = settings: Homo sapiens, SF-295, 48 h, read-out: growth percent
# Outline: as §1
# SNB-19 = settings: Homo sapiens, SNB-19, 48 h, read-out: growth percent
# Outline: (§2)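 Cells grown in RPMI 1640 with 5% FBS and 2 mM L-glutamine, plated and held 24 h at 37 °C; time-zero plates TCA-fixed. DMSO stocks were diluted in gentamicin-containing medium to a final 10^-5 M, with a DMSO-only control. Exposure 48 h, 5% CO2. Adherent cells TCA-fixed 1 h at 4 °C, stained with 0.4% SRB, solubilised in 10 mM Trizma base, read at 515 nm. Growth percent derived from ODtzero, ODtest and ODctrl.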
# U251 = settings: Homo sapiens, U-251, 48 h, read-out: growth percent
# Outline: as §2
# LOX IMVI = settings: Homo sapiens, 48 h, read-out: growth percent
# Outline: as §1
# MALME-3M = settings: Homo sapiens, 48 h, read-out: growth percent
# Outline: as §1
# M14 = settings: Homo sapiens, M14, 48 h, read-out: growth percent
# Outline: as §1
# MDA-MB-435 = settings: Homo sapiens, MDA-MB-435, 48 h, read-out: growth percent
# Outline: as §1
# SK-MEL-5 = settings: Homo sapiens, SK-MEL-5, 48 h, read-out: growth percent
# Outline: as §2
# OVCAR-3 = settings: Homo sapiens, OVCAR-3, 48 h, read-out: growth percent
# Outline: as §1
# OVCAR-4 = settings: Homo sapiens, OVCAR-4, 48 h, read-out: growth percent
# Outline: as §1
# OVCAR-5 = settings: Homo sapiens, OVCAR-5, 48 h, read-out: growth percent
# Outline: as §1
# OVCAR-8 = settings: Homo sapiens, OVCAR-8, 48 h, read-out: growth percent
# Outline: as §1
# NCI/ADR-RES = settings: Homo sapiens, 48 h, read-out: growth percent
# Outline: as §1
# SK-OV-3 = settings: Homo sapiens, SK-OV-3, 48 h, read-out: growth percent
# Outline: as §2
# 786-0 = settings: Homo sapiens, 786-0, 48 h, read-out: growth percent
# Outline: as §1
# CAKI-1 = settings: Homo sapiens, CAKI-1, 48 h, read-out: growth percent
# Outline: as §1
# RXF 393 = settings: Homo sapiens, RXF 393, 48 h, read-out: growth percent
# Outline: as §1
# SN12C = settings: Homo sapiens, 48 h, read-out: growth percent
# Outline: as §2
# TK-10 = settings: Homo sapiens, TK-10, 48 h, read-out: growth percent
# Outline: as §2
# UO-31 = settings: Homo sapiens, UO-31, 48 h, read-out: growth percent
# Outline: as §2
# DU-145 = settings: Homo sapiens, DU-145, 48 h, read-out: growth percent
# Outline: as §1
# HS 578T = settings: Homo sapiens, 48 h, read-out: growth percent
# Outline: as §1
# T-47D = settings: Homo sapiens, T47D, 48 h, read-out: growth percent
# Outline: as §2
# MDA-MB-468 = settings: Homo sapiens, MDA-MB-468, 48 h, read-out: growth percent
# Outline: as §1
SMILES,activity at 10 µM (MOLT-4) [%],activity at 10 µM (RPMI-8226) [%],activity at 10 µM (EKVX) [%],activity at 10 µM (HOP-62) [%],activity at 10 µM (HOP-92) [%],activity at 10 µM (NCI-H226) [%],activity at 10 µM (NCI-H322M) [%],activity at 10 µM (NCI-H460) [%],activity at 10 µM (NCI-H522) [%],activity at 10 µM (COLO205) [%],activity at 10 µM (HCT-15) [%],activity at 10 µM (SF-268) [%],activity at 10 µM (SF-295) [%],activity at 10 µM (SNB-19) [%],activity at 10 µM (U251) [%],activity at 10 µM (LOX IMVI) [%],activity at 10 µM (MALME-3M) [%],activity at 10 µM (M14) [%],activity at 10 µM (MDA-MB-435) [%],activity at 10 µM (SK-MEL-5) [%],further results
"COc1cc(CNC(=O)CCCC/C=C/C(C)C)ccc1OCc1cn(-c2cccc([N+](=O)[O-])c2)nn1 [14f, (E)-N-(3-Methoxy-4-((1-(3-nitrophenyl)-1H-1,2,3-triazol-4-yl)methoxy)benzyl)-8-methylnon-6-enamide]",86.6,65.9,95.1,97.4,70.4,90.9,94.1,91.8,82.6,107,77.9,92.2,104,68.2,85.3,92.9,103,93.4,101,93.2,activity at 10 µM (OVCAR-3): 105%; activity at 10 µM (OVCAR-4): 94.2%; activity at 10 µM (OVCAR-5): 107%; activity at 10 µM (OVCAR-8): 76.9%; activity at 10 µM (NCI/ADR-RES): 81.8%; activity at 10 µM (SK-OV-3): 93.5%; activity at 10 µM (786-0): 73.4%; activity at 10 µM (CAKI-1): 81.7%; activity at 10 µM (RXF 393): 92.7%; activity at 10 µM (SN12C): 89.5%; activity at 10 µM (TK-10): 105%; activity at 10 µM (UO-31): 74.7%; activity at 10 µM (DU-145): 109%; activity at 10 µM (HS 578T): 90.8%; activity at 10 µM (T-47D): 72.3%; activity at 10 µM (MDA-MB-468): 72.3%
"COc1cc(CNC(=O)CCCC/C=C/C(C)C)ccc1OCc1cn(-c2cc(OC)c(OC)c(OC)c2)nn1 [14m, (E)-N-(3-Methoxy-4-((1-(3,4,5-trimethoxyphenyl)-1H-1,2,3-triazol-4-yl)methoxy)benzyl)-8-methylnon-6-enamide]",92,79.4,95.9,90.7,82.5,91.4,89.1,102,65.2,106,103,90.5,105,85.1,92.8,94.4,98.5,94.5,106,77.5,activity at 10 µM (OVCAR-3): 103%; activity at 10 µM (OVCAR-4): 103%; activity at 10 µM (OVCAR-5): 109%; activity at 10 µM (OVCAR-8): 88.2%; activity at 10 µM (NCI/ADR-RES): 91.7%; activity at 10 µM (SK-OV-3): 89.9%; activity at 10 µM (786-0): 108%; activity at 10 µM (CAKI-1): 79.5%; activity at 10 µM (RXF 393): 104%; activity at 10 µM (SN12C): 102%; activity at 10 µM (TK-10): 91.6%; activity at 10 µM (UO-31): 117%; activity at 10 µM (DU-145): 85.4%; activity at 10 µM (HS 578T): 69%; activity at 10 µM (T-47D): 95.8%; activity at 10 µM (MDA-MB-468): 80.4%
"COc1cc(CNC(=O)CCCC/C=C/C(C)C)ccc1OCc1cn(-c2ccc(C(F)(F)F)cc2)nn1 [14g, (E)-N-(3-Methoxy-4-((1-(4-(trifluoromethyl)phenyl)-1H-1,2,3-triazol-4-yl)methoxy)benzyl)-8-methylnon-6-enamide]",80.3,53.4,88.2,64.6,13.8,53.6,96.2,16.7,75.6,72.6,59.7,87.8,90.9,76.1,46.7,60.3,99.7,97.5,107,97.1,activity at 10 µM (OVCAR-3): 107%; activity at 10 µM (OVCAR-4): 98.6%; activity at 10 µM (OVCAR-5): 96.6%; activity at 10 µM (OVCAR-8): 41.1%; activity at 10 µM (NCI/ADR-RES): 48.2%; activity at 10 µM (SK-OV-3): 91.3%; activity at 10 µM (786-0): 2.94%; activity at 10 µM (CAKI-1): 85.8%; activity at 10 µM (RXF 393): 90.2%; activity at 10 µM (SN12C): 65.6%; activity at 10 µM (TK-10): 20.4%; activity at 10 µM (UO-31): 92.8%; activity at 10 µM (DU-145): 62.2%; activity at 10 µM (HS 578T): 70.7%; activity at 10 µM (T-47D): 84.5%; activity at 10 µM (MDA-MB-468): 70.2%
